Active and inactive are the calls of the source. The calls are words filed in the database; no cut-off is given here.

Test [1] in a line: (§1) Inhibition of recombinant full length Aedes aegypti AChE1 expressed in baculovirus-infected Sf9 insect cells using acetylthiocholine iodide as substrate measured over 60 secs by Ellman's method. In outline: (§2)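 Secreted, non-purified recombinant enzyme in growth medium, tested as enzyme source. Ellman assay at 30 °C in 0.1 M phosphate buffer pH 7.4 with 0.2 mM DTNB and 1 mM acetylthiocholine iodide; A412 followed over 60 s. Compound (100 mM DMSO stock) tested at eight concentrations, maximum 1 mM. Activity set relative to eight uninhibited controls per plate; IC50 from three-parameter variable-slope fit; 2-3 independent replicates.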
Background: DTNB colorimetry detects thiols as they appear.

Test [2] in a line: Selectivity ratio of IC50 for recombinant human AChE expressed in HEK293F cells to IC50 for recombinant full length Anopheles gambiae AChE1 expressed in baculovirus-infected Sf9 insect cells. The method, boiled down:
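Ratio of the hAChE IC50 divided by the higher of the AgAChE1 or AaAChE1 IC50. Each IC50 came from an Ellman assay (1 mM acetylthiocholine, 0.2 mM DTNB, pH 7.4, 30 °C) with eight concentrations up to 1 mM, using 2-3 replicates.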

Test [3] has as its target Acetylcholinesterase (Homo sapiens, UniProt P22303). In words: Inhibition of recombinant human AChE expressed in HEK293F cells using acetylthiocholine iodide as substrate measured over 60 secs by Ellman's method. More on the design: species or system HEK293.
Test [4] concerns the target Acetylcholinesterase (Anopheles gambiae, UniProt Q869C3, G122S). In words: Inhibition of recombinant full length Anopheles gambiae AChE1 G122S mutant expressed in baculovirus-infected Sf9 insect cells using acetylthiocholine iodide as substrate measured over 60 secs by Ellman's method.
The target of test [5] is Acetylcholinesterase (Anopheles gambiae, UniProt Q869C3). Briefly: (§3) Inhibition of recombinant full length Anopheles gambiae AChE1 expressed in baculovirus-infected Sf9 insect cells using acetylthiocholine iodide as substrate measured over 60 secs by Ellman's method.
Test [6] has as its system Aedes aegypti. In words: Inhibition of recombinant full length Aedes aegypti AChE1 expressed in baculovirus-infected Sf9 insect cells at 1 mM using acetylthiocholine iodide as substrate measured over 60 secs by Ellman's method. The method, boiled down:
as §2

Test [7] has as its system Aedes aegypti. The test is described as §1. In outline:
as §2

Test [8] deals with Acetylcholinesterase (Anopheles gambiae) (UniProt Q869C3). In words: Inhibition of recombinant full length Anopheles gambiae AChE1 expressed in baculovirus-infected Sf9 insect cells at 1 mM using acetylthiocholine iodide as substrate measured over 60 secs by Ellman's method. In outline: as §2
For test [9] the target is unchanged. The test is described as §3.
Test [10] has as its system Acetylcholinesterase (Anopheles gambiae), Q869C3 [G122S]. Briefly: Inhibition of recombinant full length Anopheles gambiae AChE1 G122S mutant expressed in baculovirus-infected Sf9 insect cells up to 1 mM using acetylthiocholine iodide as substrate measured over 60 secs by Ellman's method. In outline:
as §2

As a reminder, the IC50 is the point on the concentration scale where inhibition reaches its midpoint. As to `COc1ccccc1NC(=S)NCCN1CCCCC1`, the IC50 in test [1] is 22 µM; at Acetylcholinesterase [3], 32 µM; at Acetylcholinesterase [4], 66 µM; at Acetylcholinesterase [5] it was 29 µM. In test [2], the Ratio IC50 amounted to 1.
In the case of `FC(F)(F)c1ccc(NC(=S)NCCN2CCCCC2)cc1`, the IC50 (in test [1]; at Acetylcholinesterase [3]; on Acetylcholinesterase [4]; at Acetylcholinesterase [5]) was over 200 µM in each case.
With `COc1ccc(NC(=S)NCCN2CCCCC2)cc1`, the IC50 is 28 µM in [1], 120 µM on Acetylcholinesterase [3], 94 µM on Acetylcholinesterase [4] and 29 µM on Acetylcholinesterase [5]. Besides, the Ratio IC50 in test [2] came out at 4.
As to `COc1ccc(NC(=S)NCCN(C)C)cc1Cl`, the IC50 in test [1] is 16 µM; on Acetylcholinesterase [3] it was 46 µM; on Acetylcholinesterase [4] it was 17 µM; on Acetylcholinesterase [5], 18 µM. The Ratio IC50 in test [2] was found to be 3.
Usually inhibition stands for the percentage by which the read-out fell short of the control. Take `NS(=O)(=O)c1ccc(NC(=S)NCCN2CCCCC2)cc1`: the inhibition is 70% in the test with Aedes aegypti [6], “Dose-dependent effect” with Aedes aegypti [7], 70% in test [8] and “Dose-dependent effect” in test [9]. For the same molecule, the IC50 in test [1] is 5.5 µM; on Acetylcholinesterase [3], 90 µM; at Acetylcholinesterase [4] it was 33 µM; at Acetylcholinesterase [5], 7.8 µM. In addition, in test [2], the Ratio IC50 was determined as 12.
Consider `COc1ccc(NC(S)=NCCN2CCC(C)CC2)cc1Cl`, for which the inhibition was 90% with Aedes aegypti [6], “Dose-dependent effect” with Aedes aegypti [7], 90% in test [8] and “Dose-dependent effect” in test [9]. The IC50 in test [1] came out at 0.63 µM; on Acetylcholinesterase [3], 12 µM; on Acetylcholinesterase [4], 24 µM; on Acetylcholinesterase [5], 0.96 µM. In addition, in [2], the Ratio IC50 worked out at 13.
On to `COc1ccccc1N=C(S)NCCN1CCOCC1`, for which the IC50 (in [1]; at Acetylcholinesterase [3]; on Acetylcholinesterase [5]) was over 200 µM in each case. Moreover, the inhibition result in test [10] is “inactive”.
For `S=C(NCCN1CCOCC1)Nc1cccc(Cl)c1`, the IC50 in [1] was 53 µM; at Acetylcholinesterase [3], over 200 µM; at Acetylcholinesterase [4], over 200 µM; on Acetylcholinesterase [5] it was 68 µM. For the same molecule, the Ratio IC50 in test [2] is over 3.
On to `CN(C)CCNC(=S)Nc1ccccc1Cl`, for which the IC50 in [1] was 14 µM; on Acetylcholinesterase [3], over 200 µM; at Acetylcholinesterase [4] it was over 200 µM; on Acetylcholinesterase [5], 17 µM.
Regarding `COc1ccc(NC(S)=NCCN2CCC(C)CC2)cc1`, the IC50 (in test [1]; at Acetylcholinesterase [3]; on Acetylcholinesterase [4]; at Acetylcholinesterase [5]) was over 200 µM in each case.

Values taken from ChEMBL document CHEMBL4033657, “N-Aryl-N'-ethyleneaminothioureas effectively inhibit acetylcholinesterase 1 from disease-transmitting mosquitoes” (Eur J Med Chem, 2017).
